Experimental data: ChEMBL document CHEMBL6071171, “Molecular Mechanisms of Methamphetamine-Induced Addiction via TAAR1 Activation” (J Med Chem, 2024)
Changes are numbered by the printed parent chain. Active and inactive are the calls of the source. No cut-off for these calls is given here.

How the values were obtained:
Format in all cases: cell-based
[1] = system: T1, Trace amine-associated receptor 1 (Homo sapiens), Q96RJ0 [F186A]; assay: Agonist activity against TAAR1 F186A mutant (unknown origin) expressed in HEK293 cells assessed as increase in cAMP accumulation incubated for 30 mins by HTRF assay
T1 sequence (whole entry): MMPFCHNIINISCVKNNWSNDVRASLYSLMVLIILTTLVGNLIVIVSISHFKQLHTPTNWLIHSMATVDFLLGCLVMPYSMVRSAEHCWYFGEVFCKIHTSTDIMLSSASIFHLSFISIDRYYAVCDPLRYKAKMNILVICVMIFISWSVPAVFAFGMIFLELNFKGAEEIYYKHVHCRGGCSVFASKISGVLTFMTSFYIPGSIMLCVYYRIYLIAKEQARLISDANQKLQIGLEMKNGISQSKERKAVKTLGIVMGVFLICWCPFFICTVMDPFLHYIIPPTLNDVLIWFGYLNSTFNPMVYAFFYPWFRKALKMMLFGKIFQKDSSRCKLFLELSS
Summary of the method: (§1)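 HEK293 cells harvested 48 h after transfection with plasmid at 1 μg mL–1; 8000 cells per well incubated 30 min at 37 °C with agonist over 10–4 to 10–10 M. cAMP read by HTRF (d2-cAMP plus Eu-cryptate antibody, 1 h room temperature; excitation 330 nm, emission 620/665 nm). pEC50 and Emax from dose–response curves; mean ± s.e.m. of three independent experiments, each in technical triplicate.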

[2] = system: T2, Trace amine-associated receptor 1 (Homo sapiens), Q96RJ0 [D103A]; assay: Agonist activity against TAAR1 D103A mutant (unknown origin) expressed in HEK293 cells assessed as increase in cAMP accumulation incubated for 30 mins by HTRF assay; summary of the method: as §1
T2 sequence (whole entry): T1 sequence (whole entry) with D103A, A186F

[3] = system: T3, Trace amine-associated receptor 1 (Homo sapiens), Q96RJ0 [I290A]; assay: Agonist activity against TAAR1 I290A mutant (unknown origin) expressed in HEK293 cells assessed as fold increase in cAMP accumulation incubated for 30 mins by HTRF assay relative to control; conditions: filed as agonist
T3 sequence (whole entry): T1 sequence (whole entry) with A186F, I290A

[4] = system: T4, Trace amine-associated receptor 1 (Homo sapiens), Q96RJ0 [Y294A]; assay: Agonist activity against TAAR1 Y294A mutant (unknown origin) expressed in HEK293 cells assessed as increase in cAMP accumulation incubated for 30 mins by HTRF assay; summary of the method: as §1
T4 sequence (whole entry): T1 sequence (whole entry) with A186F, Y294A

[5] = system: T5, Trace amine-associated receptor 1 (Homo sapiens), Q96RJ0 [W264A]; assay: Agonist activity against TAAR1 W264A mutant (unknown origin) expressed in HEK293 cells assessed as increase in cAMP accumulation incubated for 30 mins by HTRF assay; summary of the method: as §1
T5 sequence (whole entry): T1 sequence (whole entry) with A186F, W264A

[6] = system: T6, Trace amine-associated receptor 1 (Homo sapiens), Q96RJ0 [F268A]; assay: Agonist activity against TAAR1 F268A mutant (unknown origin) expressed in HEK293 cells assessed as increase in cAMP accumulation incubated for 30 mins by HTRF assay; conditions: filed as agonist; summary of the method: as §1
T6 sequence (whole entry): T1 sequence (whole entry) with A186F, F268A

[7] = system: T7, Trace amine-associated receptor 1 (Homo sapiens), Q96RJ0 [F267A]; assay: Agonist activity against TAAR1 F267A mutant (unknown origin) expressed in HEK293 cells assessed as increase in cAMP accumulation incubated for 30 mins by HTRF assay; summary of the method: as §1
T7 sequence (whole entry): T1 sequence (whole entry) with A186F, F267A

[8] = system: T8, Trace amine-associated receptor 1 (Homo sapiens), Q96RJ0 [V184A]; assay: Agonist activity against TAAR1 V184A mutant (unknown origin) expressed in HEK293 cells assessed as increase in cAMP accumulation incubated for 30 mins by HTRF assay; summary of the method: as §1
T8 sequence (whole entry): T1 sequence (whole entry) with V184A, A186F

[9] = system: T9, Trace amine-associated receptor 1 (Homo sapiens), Q96RJ0 [I104A]; assay: Agonist activity against TAAR1 I104A mutant (unknown origin) expressed in HEK293 cells assessed as increase in cAMP accumulation incubated for 30 mins by HTRF assay; summary of the method: as §1
T9 sequence (whole entry): T1 sequence (whole entry) with I104A, A186F

[10] = system: T10, Trace amine-associated receptor 1 (Homo sapiens), Q96RJ0 [F195A]; assay: Agonist activity against TAAR1 F195A mutant (unknown origin) expressed in HEK293 cells assessed as increase in cAMP accumulation incubated for 30 mins by HTRF assay; summary of the method: as §1
T10 sequence (whole entry): T1 sequence (whole entry) with F185A, A186F

[11] = system: T11, Trace amine-associated receptor 1 (Homo sapiens), Q96RJ0 [G293A]; assay: Agonist activity against TAAR1 G293A mutant (unknown origin) expressed in HEK293 cells assessed as increase in cAMP accumulation incubated for 30 mins by HTRF assay; summary of the method: as §1
T11 sequence (whole entry): T1 sequence (whole entry) with A186F, G293A

For CN[C@@H](C)Cc1ccccc1, the Activity [1] was “inactive”, the Activity [2] was “inactive” and the fold change (FC) [3] was 6. For the same molecule, the Activity [4] was “inactive”, the Activity [5] was “inactive” and the Activity [6] was “Active”. For the same molecule, the Activity [7] was “inactive”, the Activity ([8]; filed as agonist) was “Active” and the Activity [9] was “inactive”. The Activity [10] was “inactive” and the Activity [11] was “inactive”.
For NCCc1ccccc1, the Activity [1] was “inactive”, the Activity [6] was “Active” and the Activity [8] was “inactive”.
